Screens from PubChem BioAssay.
Scp1 inh = blocks human Scp-1 phosphatase activity. Q9GZU7. 0.88% of 340,000 active. Recombinant Scp1, phosphopeptide, malachite green phosphate absorbance. inhibition, % at 20 µM;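 active = inhibition above about 50% at 20 µM, limit read from the data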;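 also: plate controls were DMSO wells with enzyme for no effect and wells lacking enzyme for full effect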
Target sequence (Q9GZU7 76-261 limits assumed): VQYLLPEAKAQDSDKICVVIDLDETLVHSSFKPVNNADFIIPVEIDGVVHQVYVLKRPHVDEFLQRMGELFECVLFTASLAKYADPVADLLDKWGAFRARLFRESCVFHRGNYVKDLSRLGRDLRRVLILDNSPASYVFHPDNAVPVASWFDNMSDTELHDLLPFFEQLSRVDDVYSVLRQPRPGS
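assay system = SCP-1 phosphatase catalytic domain, residues 76-261 | buffer or medium = 50 mM Tris acetate pH 5.5, 0.005% Tween-20, 10 mM MgCl2 | incubation = enzyme reaction 45 min at room temperature, colour 5 min, stabilisation 30 min | signal = Phosphate-binding colour reagent, absorbance read at 630 nm | measure = % inhibition at 20 µM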
DNMT1 inh = inhibitors of human DNMT1. P26358. DNMT1 molecular beacon, Hinp1I cleavage, fluorescence. inhibition (reported as % activation of signal), % at 10 µM. 0.83% of 360,000 active; in the data active = inhibition above about 50%
SUMO1-SIM PPI = SUMO1-SIM interaction modulation; P63165; SUMO1 binding to a labelled peptide, TR-FRET, 1 h; inhibition, % at 20 µM; 0.33% of 360,000 active; AID 602429; in the data active = inhibition above about 37%
Target sequence (P63165 whole entry, looked up): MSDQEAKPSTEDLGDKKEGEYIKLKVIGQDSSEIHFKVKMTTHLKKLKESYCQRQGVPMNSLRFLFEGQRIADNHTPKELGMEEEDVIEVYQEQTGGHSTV
STEP block = STEP (human) phosphatase inhibition; P54829; recombinant STEP, OMFP fluorogenic substrate, fluorescence; inhibition, % at 20 µM; 0.25% of 360,000 active; AID 588621;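 active = inhibition at 20 µM, scaled per plate between control wells, above about 37%, limit read from the data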;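 also: 0% = DMSO with enzyme and substrate and 100% = substrate only without enzyme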
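Also added – OMFP at 25 µM · Test system – STEP tyrosine phosphatase · Technique – FITC-channel fluorescence of OMFP product · Schedule – 20 min at room temperature, dark · Evaluation – control-normalized % inhibition with plate pattern correction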
NadD inh = inhibitors of Staphylococcus aureus NadD; purified NadD enzyme, colorimetric absorbance read-out; inhibition, % at 20 µM; 0.78% of 360,000 active; in the data active = inhibition above about 26%
LMPTP block = blocks human LMPTP phosphatase | P24666 | recombinant LMPTP-A, OMFP fluorogenic substrate, fluorescence intensity | inhibition, % at 20 µM | 0.22% of 360,000 active | AID 651560;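 active = compounds that cut the enzyme signal by at least half of the control window in the single-dose screen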;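 also: plate controls were DMSO wells with enzyme plus substrate for no effect and substrate without enzyme for full effect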
Target sequence (P24666 whole entry, looked up): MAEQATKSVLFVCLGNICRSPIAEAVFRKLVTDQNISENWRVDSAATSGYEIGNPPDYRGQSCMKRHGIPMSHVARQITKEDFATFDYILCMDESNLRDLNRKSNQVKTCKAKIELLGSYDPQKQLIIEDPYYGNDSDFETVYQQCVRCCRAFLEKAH
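test system = LMPTP-A | amount = 0.625 nM LMPTP-A final | reagent = fluorogenic phosphatase substrate OMFP at 400 µM final | incubation = 50 min at room temperature | benchmarks = no-enzyme low control, uninhibited high control | medium = Bis-Tris pH 6.0, DTT, detergent | signal = fluorescence intensity of OMFP turnover product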
DNMT1 confirm = confirmation of human DNMT1 inhibitors | shares compounds with DNMT1 inh | DNMT1 molecular beacon HinP1I cleavage, fluorescence | inhibition, % at 10 µM | 8% of 2,300 active | AID 602385;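 active = average inhibition of at least 30% in the single-concentration confirmation test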
DNMT1 interf = beacon fluorescence artifact counter-screen. activation (fluorescence interference), % at 10 µM. DNMT1 molecular beacon spectral interference counterscreen, fluorescence 485/520. shares compounds with DNMT1 inh. 1% of 2,300 active;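 active = activation of at least 30% at 10 µM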;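 also: DNMT1 catalytic domain with a HinP1I cleavage step and a FAM/dabcyl DNA beacon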
An asterisk follows results filed as active. This is a sample that favours compounds with a hit; in the whole collection about 2.3% have one here.

For O=C(O)C(SC(C(=O)O)c1ccccc1)c1ccccc1 (configuration not stated) the results were Scp1 inh -2, DNMT1 inh 10, SUMO1-SIM PPI 1, STEP block 8, NadD inh 0 and LMPTP block 1.
For COc1ccc(NC(=O)c2cc(C)nc3ccccc23)cc1S(=O)(=O)N1CCOCC1 the results were Scp1 inh 11, DNMT1 inh 1, SUMO1-SIM PPI -1, STEP block 2, NadD inh -2 and LMPTP block 0.
Screening COC[C@H]1CCCN1c1ccc2c(c1)O[C@H](COCc1ccccc1)CN([C@H](C)c1ccccc1)S2(=O)=O returned SUMO1-SIM PPI 4, NadD inh -10 and LMPTP block 4.
CCC(NC(=O)c1ccccc1NC(=O)C(C)(C)C)C(=O)N1CC(C)OC(C)C1 (configuration not stated) was read as Scp1 inh -5, DNMT1 inh 4, SUMO1-SIM PPI -1, STEP block -2, NadD inh 1 and LMPTP block -1.
C=CCN(C(=O)c1csnn1)C(C(=O)NCc1ccc(F)cc1)c1ccccc1F (configuration not stated) was read as Scp1 inh -10, DNMT1 inh 54*, SUMO1-SIM PPI -5, STEP block 1, NadD inh -2, LMPTP block -1, DNMT1 confirm 2 and DNMT1 interf 5.
Screening Cc1cc2nc(-c3ccc(NC(=O)C(C)C)cc3)oc2cc1C returned Scp1 inh -7, DNMT1 inh 63*, SUMO1-SIM PPI -1, STEP block -4, NadD inh -8, LMPTP block 0, DNMT1 confirm 4 and DNMT1 interf 1.
Screening O=C(c1ccc(Cl)cc1)C1CCN(C(=O)c2ccccc2)CC1 returned Scp1 inh -7, DNMT1 inh 89*, SUMO1-SIM PPI 5, STEP block 0, NadD inh -1, LMPTP block 0, DNMT1 confirm 0 and DNMT1 interf 3.
Screening COc1cccc(S(=O)(=O)N(C)C[C@H]2OCc3cn(nn3)CCCC(=O)N([C@@H](C)CO)C[C@@H]2C)c1 returned DNMT1 inh 10, SUMO1-SIM PPI 1, STEP block -3, NadD inh -4 and LMPTP block 0.
CCc1nc2ccc(C(=O)NCCc3c[nH]c4ccccc34)cn2c1N(C=O)CCC(C)C was read as DNMT1 inh -1, SUMO1-SIM PPI 4, STEP block -1, NadD inh 3 and LMPTP block 2.
For COc1ccc(C2c3c(oc4ccccc4c3=O)C(=O)N2CCN2CCOCC2)cc1OC (configuration not stated) the results were Scp1 inh 3, DNMT1 inh 2, SUMO1-SIM PPI -11, STEP block -4, NadD inh -7 and LMPTP block -2.
`COc1cccc(N2CCN(c3ccc4nnc(CCC(=O)Nc5ccc(OC)c(OC)c5)n4n3)CC2)c1` gave Scp1 inh -6, DNMT1 inh -2, SUMO1-SIM PPI 3, STEP block -1, NadD inh 4 and LMPTP block -1.
Screening Cc1cccc(CC(=O)NCCN2CCCCC2)c1 returned Scp1 inh 33, DNMT1 inh 57*, SUMO1-SIM PPI 1, STEP block 1, NadD inh -1, LMPTP block 1, DNMT1 confirm -1 and DNMT1 interf 2.
Screening O=C(COC(=O)c1ccc(-c2nnc(-c3ccccc3)o2)cc1)c1ccccc1 returned Scp1 inh -5, DNMT1 inh 54*, SUMO1-SIM PPI 3, STEP block 0, NadD inh 2, LMPTP block 19, DNMT1 confirm 1 and DNMT1 interf 1.
Screening Cc1cccc(C)c1OCc1cn(CC(=O)c2ccc(O)cc2)nn1 returned Scp1 inh 1, DNMT1 inh 58*, SUMO1-SIM PPI 0, STEP block 0, NadD inh -2, LMPTP block -2, DNMT1 confirm 3 and DNMT1 interf -1.
`Cc1ccccc1NC(=O)COC(=O)c1ccc(CSc2ccc(Cl)cc2)cc1` gave Scp1 inh -8, DNMT1 inh 52*, SUMO1-SIM PPI -1, STEP block 1, NadD inh 15, LMPTP block -1, DNMT1 confirm 4 and DNMT1 interf 6.
For COC(=O)c1c(NS(=O)(=O)c2ccc3ccccc3c2)sc2c1CCCC2 the results were Scp1 inh -10, DNMT1 inh -5, SUMO1-SIM PPI 1, STEP block -1, NadD inh 8 and LMPTP block 4.
CSc1ccccc1NC(=O)COC(=O)c1ccc(-n2nc(C)cc2C)cc1 was read as Scp1 inh -3, DNMT1 inh 1, SUMO1-SIM PPI 2, STEP block 1, NadD inh -3 and LMPTP block 0.
For Nc1nnc(CCOc2ccccc2Cl)s1 the results were Scp1 inh 0, DNMT1 inh 2, SUMO1-SIM PPI 0, STEP block -3, NadD inh -2 and LMPTP block -1.
For C=CCn1c(SCC(C)=O)nc2scc(-c3ccco3)c2c1=O the results were Scp1 inh 19, DNMT1 inh 75*, SUMO1-SIM PPI 24, STEP block 9, NadD inh 14, LMPTP block 25, DNMT1 confirm 7 and DNMT1 interf 5.
For Cc1cc(=O)oc2cc(NC(=O)c3cccc(Br)c3)ccc12 the results were Scp1 inh 49, DNMT1 inh 51*, SUMO1-SIM PPI -5, STEP block 26, NadD inh 10, LMPTP block 27, DNMT1 confirm 2 and DNMT1 interf 0.
For O=C(N/N=C/c1cc(Cl)c(O)c(Cl)c1)c1cc2c(ccc3ccccc32)o1 the results were Scp1 inh -2, DNMT1 inh -4, SUMO1-SIM PPI 11, STEP block 0, NadD inh 27 and LMPTP block 49.
Screening N#Cc1nc(Nc2cccc(Cl)c2)c2ncn(C3CCCC3)c2n1 returned Scp1 inh -8, DNMT1 inh 16, SUMO1-SIM PPI -6, STEP block 1, NadD inh 0 and LMPTP block 4.
